Structures are written as SMILES. Activity calls are given as the source filed them. The calls are words filed in the database; no cut-off is given here. A value given as a limit tells only on which side of the number the result lay.

Results on 18 compounds are retold here after ChEMBL document CHEMBL1143912, “Synthesis and anti-HIV evaluation of novel 1,3-disubstituted thieno[3,2-c][1,2,6]thiadiazin-4(3H)-one 2,2-dioxides(TTDDs)” (Bioorg Med Chem, 2008).

The subject of series [1] is Human immunodeficiency virus 1. As to the kind of experiment: Antiviral activity against HIV1 3B assessed as inhibition of virus-induced cytopathogenicity in MT4 cells after 4 days by MTT assay. As to conditions: Human immunodeficiency virus 1, 3B, MT4, 96 h. The class given is functional, organism-based. In outline: (§1)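 MT-4 cells at 1 × 10⁵ cells/mL infected at MOI 0.02, then immediately plated into wells holding serial concentrations of compound (DMSO stocks, 10 mg/ml). Incubated 4 days at 37 °C, then viable cells read by MTT. EC50 is the concentration protecting 50% of infected cells from viral cytopathicity. Values are means of at least two separate experiments.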
(Damage to the host cells serves as the signal in cytopathic effect assays.)

Series [2] can be described thus: Cytotoxicity against human MT4 cells after 4 days by MTT assay. The class given is cell-based. In outline: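 Uninfected MT-4 cells were run in parallel with the antiviral assay, exposed to serial compound concentrations (DMSO stocks, 10 mg/ml) for 4 days at 37 °C, with viability read by MTT. CC50 is the concentration cutting mock-infected cell viability by 50%. ">" marks the highest concentration tested that was still non-cytotoxic. Values are means of at least two experiments.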
(Tetrazolium assays rely on reduction of a dye to a coloured formazan, in cell work by metabolically active cells.)

For series [3], the system named is Human immunodeficiency virus 2. Nature of the series: Antiviral activity against HIV2 ROD assessed as inhibition of virus-induced cytopathogenicity in MT4 cells after 4 days by MTT assay. It counts as functional, organism-based. Summed up:
as §1

Series [4] can be described thus: Selectivity index, Ratio of CC50 for human MT4 cells to EC50 for HIV1 3B. The class given is functional. In outline: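 SI is CC50 in mock-infected MT-4 cells divided by EC50 against HIV-1 IIIB. Both come from the same 4-day MTT assay run in parallel in infected (MOI 0.02) and uninfected cells, each as the mean of at least two experiments.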

As a reminder, the EC50 is the concentration needed to bring the measured effect to its halfway point. For orientation: CC50 means the concentration that lowers cell viability or growth by half. High values mean better tolerance by the cells, low ones harm at low concentration. Turning to `O=C1c2sccc2N(Cc2ccc([N+](=O)[O-])cc2)S(=O)(=O)N1Cc1ccccc1`, the half-maximal effective concentration (EC50) in series [1] was above 268 µM. This compound also displayed a CC50 at 96 h in series [2] of 268 µM. The outcome in series [3] was inactive. The “Ratio CC50/EC50” value in series [4] is below 1.

For `O=C1c2sccc2N(Cc2ccccc2Br)S(=O)(=O)N1Cc1ccccc1`, the EC50 in series [1] was 7.3 µM. The compound further displayed a CC50 at 96 h in series [2] above 270 µM. Moreover, the result in series [3] was inactive. Further, in series [4], the “Ratio CC50/EC50” value is reported as above 37.

As to `O=C1N(Cc2ccccc2Cl)c2cscc2S(=O)(=O)N1Cc1ccccc1`, the EC50 in series [1] turned out to be 0.1 µM. This compound also registered a 50% cytotoxic concentration (CC50) at 96 h in series [2] above 119 µM. The “Ratio CC50/EC50” value in series [4] is given as above 1190.

`O=C1c2sccc2N(Cc2ccccc2Cl)S(=O)(=O)N1Cc1ccccc1`: in series [1], the EC50 was found to be 4.8 µM. Also, the CC50 at 96 h in series [2] was above 299 µM. For the same compound, in series [3], the outcome was inactive. The “Ratio CC50/EC50” value in series [4] is on record as above 62.

Take `O=C1c2sccc2NS(=O)(=O)N1Cc1ccccc1`: the EC50 in series [1] is above 374 µM. In series [2], the CC50 at 96 h was found to be 374 µM. For the same compound, the outcome in series [3] was inactive. In addition, in series [4], the “Ratio CC50/EC50” value was below 1.

As to `N#CCN1C(=O)N(Cc2ccccc2)S(=O)(=O)c2cscc21`, the EC50 in series [1] turned out to be 0.9 µM. Moreover, the midpoint of cytotoxicity in series [2], the CC50 at 96 h, lay at 503 µM. For the same compound, the “Ratio CC50/EC50” value in series [4] is reported as 559.

For the compound `Cc1cn([C@H]2C[C@H](N=[N+]=[N-])[C@@H](CO)O2)c(=O)[nH]c1=O` [ZIDOVUDINE], in series [1], the EC50 was found to be 0.0007 µM. The same compound registered a CC50 at 96 h in series [2] of 35.6 µM. The “Ratio CC50/EC50” value in series [4] is reported as 50587.

With `CN1c2ccsc2C(=O)N(Cc2ccccc2)S1(=O)=O`, the EC50 in series [1] turned out to be 71 µM. In addition, half-maximal cytotoxicity in series [2] (CC50 at 96 h) was put at 202 µM. Besides, in series [3], the outcome was inactive. For the same compound, the “Ratio CC50/EC50” value in series [4] is on record as 3.

In the case of `O=C1c2sccc2N(Cc2cccc(Cl)c2)S(=O)(=O)N1Cc1ccccc1`, the EC50 in series [1] came out at 5.9 µM. This compound also came in with a cytotoxic concentration (CC50) at 96 h in series [2] above 299 µM. The outcome in series [3] was inactive. In addition, the “Ratio CC50/EC50” value in series [4] is above 51.

For the compound `O=C1c2sccc2N(Cc2ccc(Cl)cc2Cl)S(=O)(=O)N1Cc1ccccc1`, the EC50 in series [1] is 52.1 µM. For the same compound, the CC50 at 96 h in series [2] amounted to 247 µM. The outcome in series [3] was inactive. In addition, the “Ratio CC50/EC50” value in series [4] worked out at 5.

Turning to `O=C1c2sccc2N(Cc2ccc(Cl)cc2)S(=O)(=O)N1Cc1ccccc1`, in series [1], the EC50 is above 8.2 µM. In addition, half-maximal cytotoxicity in series [2] (CC50 at 96 h) was put at 8.2 µM. The outcome in series [3] was inactive. Further, the “Ratio CC50/EC50” value in series [4] is below 1.

Take `N#Cc1ccc(CN2c3ccsc3C(=O)N(Cc3ccccc3)S2(=O)=O)cc1`: the EC50 in series [1] is above 8.5 µM. The compound also returned a CC50 at 96 h in series [2] of 8.5 µM. Further, in series [3], the outcome was inactive. In addition, in series [4], the “Ratio CC50/EC50” value is below 1.

In the case of `N#Cc1cccc(CN2c3ccsc3C(=O)N(Cc3ccccc3)S2(=O)=O)c1`, the EC50 in series [1] is 4 µM. The CC50 at 96 h in series [2] is above 306 µM. Also, the outcome in series [3] was inactive. For the same compound, the “Ratio CC50/EC50” value in series [4] is recorded as above 76.

As for `Cc1ccnc2c1NC(=O)c1cccnc1N2C1CC1` [NEVIRAPINE], the EC50 in series [1] amounted to 0.03 µM. In series [2], this compound gave a CC50 at 96 h of 683 µM. Also, in series [4], the “Ratio CC50/EC50” value is given as 22767.

As to `N#CCN1c2ccsc2C(=O)N(Cc2ccccc2)S1(=O)=O`, the half-maximal effective concentration (EC50) in series [1] is above 5.7 µM. In series [2], this compound yielded a CC50 at 96 h of 5.7 µM. In addition, the result in series [3] was inactive. The “Ratio CC50/EC50” value in series [4] is given as below 1.

Regarding `O=C1c2sccc2N(Cc2ccc(Br)cc2)S(=O)(=O)N1Cc1ccccc1`, the 50% effective concentration (EC50) in series [1] was above 6.6 µM. Moreover, half-maximal cytotoxicity in series [2] (CC50 at 96 h) was put at 6.6 µM. For the same compound, the result in series [3] was inactive. In addition, the “Ratio CC50/EC50” value in series [4] is below 1.

In the case of `O=C1c2sccc2N(Cc2ccccc2)S(=O)(=O)N1Cc1ccccc1`, in series [1], the EC50 is above 37.5 µM. In series [2], this compound registered a CC50 at 96 h of 37.5 µM. Also, in series [3], the outcome was inactive. In series [4], the “Ratio CC50/EC50” value is given as below 1.

`N#Cc1ccccc1CN1c2ccsc2C(=O)N(Cc2ccccc2)S1(=O)=O`: the EC50 in series [1] stood at 5.1 µM. The same compound displayed a CC50 at 96 h in series [2] above 306 µM. Also, the result in series [3] was inactive. Besides, the “Ratio CC50/EC50” value in series [4] was above 59.
